Measured values taken from ChEMBL document CHEMBL3046144, “Insecticidal and fumigant activities of Cinnamomum cassia bark-derived materials against Mechoris ursulus (Coleoptera: attelabidae)” (2000).

Tested on: Attelabidae
Assay: Insecticidal activity against Mechoris ursulus assessed as mortality at 5 mg/paper at 25 +/- 1 degC measured after 48 hr by filter paper diffusion method
Format: functional
Outline: (§1)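 M. ursulus larvae. Compound in 1 mL acetone applied to a filter paper (50-mm diameter), dried in a hood 2 min, then placed in the bottom of a polyethylene cup with the larvae. Controls got 1 mL acetone. Held at 25 ± 1 °C, 50-60% RH, 16L:8D. Run in triplicate, mean ± SE.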

Structure (SMILES) | mortality [%]
O=C/C=C/c1ccccc1 [CINNAMALDEHYDE] | 100
O=C(O)/C=C/c1ccccc1 [CINNAMIC ACID] | 86.7
OC/C=C/c1ccccc1 [CINNAMIC ALCOHOL] | 50
C=CCc1ccc(O)c(OC)c1 [EUGENOL] | 100
O=Cc1ccccc1O [SALICYLADEHYDE] | 100

Tested on: Attelabidae
Assay: Insecticidal activity against Mechoris ursulus assessed as mortality at 1 mg/paper at 25 +/- 1 degC measured after 48 hr by filter paper diffusion method
Format: functional
Outline: as §1

Structure (SMILES) | mortality [%]
O=C/C=C/c1ccccc1 [CINNAMALDEHYDE] | 83.3
O=C(O)/C=C/c1ccccc1 [CINNAMIC ACID] | 53.3
C=CCc1ccc(O)c(OC)c1 [EUGENOL] | 66.7
O=Cc1ccccc1O [SALICYLADEHYDE] | 74.4

Tested on: Attelabidae
Assay: Insecticidal activity against Mechoris ursulus assessed as mortality at 2.5 mg/paper at 25 +/- 1 degC measured after 48 hr by filter paper diffusion method
Format: functional
Outline: as §1

Structure (SMILES) | mortality [%]
O=C/C=C/c1ccccc1 [CINNAMALDEHYDE] | 100
O=C(O)/C=C/c1ccccc1 [CINNAMIC ACID] | 73.3
C=CCc1ccc(O)c(OC)c1 [EUGENOL] | 90
O=Cc1ccccc1O [SALICYLADEHYDE] | 88.9
